SMILES strings stand for the structures. “Also recorded” adds a separate entry of the source. Like-named read-outs stand apart in the source and are kept apart here. Some results are limits rather than exact numbers.

The values that follow come from article PMC4084610 (Advances in pharmacology (San Diego, Calif.), 2014).

For one data set, the system named is rats. Particulars: cited from earlier work.
Data set [1] addresses T1, VMAT2 (Rattus norvegicus, UniProt Q01827). In kind it is binding. The note with it: whole rat brain vesicles, mean±SEM; for Ki: read-out: [3H]DTBZ binding Ki, 5 nM [3H]DTBZ.
In data set [2] the target is T1, VMAT2. In kind it is biochemical.
Data set [3] addresses T2, DAT (Rattus norvegicus, UniProt P23977). Description: Inhibition of [3H]DA uptake at DAT in synaptosomal preparations. Particulars: read-out: DAT Ki value ([3H]DA uptake); synaptosomes. In kind it is biochemical. Summed up:
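Synaptosomes are preincubated with test compound (1 nM–100 μM) for 5 min at 34 °C, then placed on ice. [3H]DA is added from a 0.1 μM solution, followed by a further 10 min at 34 °C. Nonspecific uptake is defined with 10 μM nomifensine.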

The test system of data set [4] is METH-evoked DA release from striatal slices. Description: Inhibition of METH-evoked DA release from superfused striatal slices. In kind it is cell-based, rat. Particulars: for Imax for inhibition of METH-evoked DA release / IC50: METH 5 μM, total DA overflow, striatal slices; for Effect of analog alone on fractional DA release: analog alone in superfusion buffer, 0.3–30 μM; for IC50: read-out: IC50 for inhibition of METH-evoked DA release. In a few lines: (§1)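 Rat coronal striatal slices are preincubated 60 min at 34 °C in Krebs buffer, then superfused at 1 ml/min for 60 min. Two 5-min basal samples are collected into 0.1 M perchloric acid. Test compound (one concentration per slice, 0.3–30 μM) runs 30 min, then with 5 μM METH for 15 min, then alone for 20 min. Buffer-control and METH-control slices are included. Superfusate is ascorbate-oxidase treated and analysed by HPLC-electrochemical detection.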

For data set [5], the target named is T1, VMAT2. Description: Kinetic analysis of inhibition of [3H]DA uptake at VMAT2. In kind it is biochemical. Particulars: for Vmax of [3H]DA uptake at VMAT2: analog at its Ki concentration, control 29.9±4.30; for Mechanism of VMAT2 inhibition: kinetic analysis of [3H]DA uptake. In a few lines:
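Rat synaptic vesicle suspension was added to assay buffer containing inhibitor or buffer (control), plus [3H]DA across 0.001–5.0 μM. Incubation ran 8 min and was stopped by filtration, then filter-retained radioactivity was counted. Nonspecific uptake was defined with Ro4-1284 (10 μM).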

Data set [6] concerns fractional DOPAC release from rat striatal slice preparations. Description: Fractional DOPAC release from superfused striatal slices. The note with it: 30 min superfusion before METH, 0.3–30 μM. The class given is cell-based. Summed up: as §1
A further data set can be described thus: Water solubility. In kind it is physicochemical.
Another data set concerns METH addicts. Particulars: ref NCT00439504; cited from earlier work.
For the next data set, the system named is SERT. The note with it: ref Miller et al., 2004; cited from earlier work.
Data set [7] concerns the target T2, DAT. Particulars: ref Miller et al., 2004; cited from earlier work.
Data set [8] concerns METH-evoked DA release from striatal slices. The note with it: ref Horton, Siripurapu, Norrholm, et al., 2011; cited from earlier work.
[9] abbreviates: rat striatal vesicles, mean±SEM.
The mark [10] stands for this setting: read-out: VMAT2 [3H]DA uptake Ki, rat striatal vesicles, 0.1 μM [3H]DA, mean±SEM.

T2 sequence (P23977 whole entry): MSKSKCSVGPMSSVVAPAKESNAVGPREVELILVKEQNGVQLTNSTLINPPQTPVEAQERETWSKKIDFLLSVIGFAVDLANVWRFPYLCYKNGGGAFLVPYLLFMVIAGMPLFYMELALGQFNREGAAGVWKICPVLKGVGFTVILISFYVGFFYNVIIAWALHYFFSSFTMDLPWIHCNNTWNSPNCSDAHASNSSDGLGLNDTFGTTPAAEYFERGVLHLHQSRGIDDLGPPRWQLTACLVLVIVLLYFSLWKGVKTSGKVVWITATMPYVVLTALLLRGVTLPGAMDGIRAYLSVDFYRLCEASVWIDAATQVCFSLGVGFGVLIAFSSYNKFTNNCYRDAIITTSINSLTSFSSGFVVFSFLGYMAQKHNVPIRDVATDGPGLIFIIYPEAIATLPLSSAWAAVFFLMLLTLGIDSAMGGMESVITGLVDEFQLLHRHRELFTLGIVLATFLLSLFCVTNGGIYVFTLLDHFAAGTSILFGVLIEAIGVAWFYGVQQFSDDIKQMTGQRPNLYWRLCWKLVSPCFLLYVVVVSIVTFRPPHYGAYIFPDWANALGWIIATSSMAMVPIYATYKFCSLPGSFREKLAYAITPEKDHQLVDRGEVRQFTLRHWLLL
T1 sequence (Q01827 whole entry): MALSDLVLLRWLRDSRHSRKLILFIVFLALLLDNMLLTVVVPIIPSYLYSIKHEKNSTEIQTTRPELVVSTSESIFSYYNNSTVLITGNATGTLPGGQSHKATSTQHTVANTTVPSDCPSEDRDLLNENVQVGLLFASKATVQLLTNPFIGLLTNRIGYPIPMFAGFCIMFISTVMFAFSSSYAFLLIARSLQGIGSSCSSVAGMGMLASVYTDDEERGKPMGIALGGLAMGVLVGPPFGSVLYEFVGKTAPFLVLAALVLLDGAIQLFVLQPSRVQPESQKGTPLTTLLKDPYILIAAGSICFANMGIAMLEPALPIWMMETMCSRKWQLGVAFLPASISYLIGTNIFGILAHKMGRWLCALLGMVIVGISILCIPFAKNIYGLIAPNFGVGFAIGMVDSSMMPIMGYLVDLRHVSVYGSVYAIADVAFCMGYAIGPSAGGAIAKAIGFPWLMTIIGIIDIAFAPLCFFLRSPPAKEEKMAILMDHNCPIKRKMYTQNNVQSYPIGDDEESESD

Take `COc1ccc(CC[C@H]2CCC[C@@H](CCc3ccc(OC)cc3)N2C[C@@H](O)CO)cc1` (relative stereo) [GZ-793A, (R)-3-[2,6-cis-di(4-methoxyphenethyl)piperidin-1-yl]propane-1,2-diol]: the “Effect on cue- and METH-induced reinstatement of METH-seeking” value in the data set on rats (rats, 15 mg/kg, ref Alvers et al., 2012) was “decrease reinstatement”.

In the case of `Cl.c1ccc(CC[C@@H]2CC[C@H](CCc3ccccc3)N2)cc1` [AV-1-228, cis-2,5-di-(2-phenethyl)-pyrrolidine hydrochloride], on VMAT2 [1], the Ki was determined as 2660 ± 370 nM and the “[3H]DTBZ binding Imax” value was determined as 100%. On VMAT2 [2] (setting [9]), the “VMAT2 [3H]DA uptake Imax” value stood at 100%. The Ki on VMAT2 [2] (setting [10]) amounted to 28 ± 1 nM.

Turning to `c1ccc(C[C@H]2CC[C@@H](Cc3ccccc3)N2)cc1` [AV-2-192, cis-2,5-di(2-benzyl)-pyrrolidine], the Ki on DAT [3] was found to be 2630 nM. For the same compound, in data set [4], the “Imax for inhibition of METH-evoked DA release” value came out at 55%, the “Effect of analog alone on fractional DA release” value is “did not alter fractional DA release” and the IC50 came to 5200 nM. Further, at VMAT2 [5], the “Vmax of [3H]DA uptake at VMAT2” value turned out to be 29.6 ± 7.28 pmol/min/mg and the “Mechanism of VMAT2 inhibition” value is “competitively inhibit; also recorded: Competitive”. In addition, at VMAT2 [1], the Ki came out at 1640 ± 120 nM and the “[3H]DTBZ binding Imax” value was 100%. Besides, at VMAT2 [2] (setting [9]), the “VMAT2 [3H]DA uptake Imax” value is on record as 100%. Also, at VMAT2 [2] (read-out: Ki at the DA uptake site on VMAT2), the inhibition constant Ki is below 10 nM. In addition, the Ki on VMAT2 [2] (setting [10]) worked out at 9.3 ± 0.75 nM. The “Lowest concentration to increase extracellular DOPAC” value in data set [6] was 3 µM.

Turning to `CN1[C@@H](Cc2ccccc2)CC[C@H]1Cc1ccccc1` [AV-2-197, 1-methyl-cis-2,5-di(2-benzyl)-pyrrolidine], the Ki at DAT [3] came to 5400 nM. Further, in data set [4], the “Imax for inhibition of METH-evoked DA release” value stood at 63%, the “Effect of analog alone on fractional DA release” value is on record as “did not alter fractional DA release” and the IC50 is 4200 nM. Further, at VMAT2 [5], the “Vmax of [3H]DA uptake at VMAT2” value amounted to 22.0 ± 4.36 pmol/min/mg and the “Mechanism of VMAT2 inhibition” value is recorded as “competitively inhibit; also recorded: Competitive”. In addition, on VMAT2 [1], the Ki was determined as 2460 ± 420 nM and the “[3H]DTBZ binding Imax” value was 96±1%. For the same compound, on VMAT2 [2], the “Increased affinity for the DA uptake site on VMAT2 compared with AV-1-229A” value is 14 orders-of-magnitude. Moreover, the “VMAT2 [3H]DA uptake Imax” value at VMAT2 [2] (setting [9]) is recorded as 100%. Also, the Ki at VMAT2 [2] (setting [10]) was found to be 19 ± 0.91 nM. In addition, the “Lowest concentration to increase extracellular DOPAC” value in [6] stood at 10 µM.

Take `CN1[C@@H](CCc2ccccc2)CCC[C@H]1CCc1ccccc1` [Lobelane, N-methyl-2,6-bis(cis-phenylethyl)piperidine, reference compound]: the “Water solubility (in words)” value in the data set “Water solubility” is given as “decreased water solubility”.

With `CN1[C@@H](CC(=O)c2ccccc2)CCC[C@H]1C[C@H](O)c1ccccc1` [Lobeline, reference compound], the “Effect on locomotor activity in response to METH” value in the data set with rats (adult male rats, 3 mg/kg 10 min prior to METH 1 mg/kg, 10 consecutive days, ref Miller, Green, et al. (2000)) was “significantly reduced locomotor activity”. The “Safety in phase 1b clinical trials” value with METH addicts was “safe”.

`CN1C(/C=C\c2ccccc2)CCCC1/C=C\c1ccccc1` (stereo not drawn) [MTD, N-methyl-2,6-bis(cis-phenylethenyl) piperidine]: the “Fold lower affinity for SERT compared with lobeline” value in the data set with SERT is 6.5 fold. Further, in the data set “Water solubility”, the “Water solubility (in words)” value was “limited solubility”. For the same compound, the “Fold higher affinity for DAT compared with lobeline” value on DAT [7] is on record as 100 fold.

Take `CN1C/C(=C\c2ccc(Cl)cc2Cl)C/C(=C/c2ccc(Cl)cc2Cl)C1` [UKMH-106, (3Z,5Z)-3,5-bis(2,4-dichlorobenzylidene)-1-methylpiperidine]: the “Water solubility (in words)” value in “Water solubility” was “improved water solubility”. Besides, the “Inhibition of METH-evoked DA release (in words)” value in data set [8] is on record as “inhibited”.

A word on the Ki: it is a dissociation constant, usually derived from enzyme kinetics or from competition with a known ligand. Broadly, the IC50 is the concentration that inhibits the measured activity by half.
